Here are results for two compounds from ChEMBL document CHEMBL2331413, “Novel in vivo active anti-malarials based on a hydroxy-ethyl-amine scaffold” (Bioorg Med Chem Lett, 2013).

Series [1] is described as follows: Metabolic stability in mouse liver microsomes. The following applies: read-out: Stability. The format is ADME, Microsome. The gist of the method: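 In vitro metabolic stability was measured with a mouse liver microsomal preparation and expressed as intrinsic clearance in µl/(min mg).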
Series [2] has as its system Plasmodium falciparum. In words: Antimalarial activity against chloroquine-sensitive Plasmodium falciparum NF54 infected in RBC after 24 hrs by [3H]hypoxanthine incorporation assay in presence of 0.5 % albumax. The series is classed as functional, organism-based.
Series [3] deals with Plasmodium falciparum. The series is described as follows: Antimalarial activity against chloroquine-sensitive Plasmodium falciparum NF54 infected in RBC after 48 hrs by [3H]hypoxanthine incorporation assay in presence of 0.5 % albumax. The format is functional, organism-based.
Series [4] deals with Plasmodium berghei. In words: Antimalarial activity against GFP-transfected Plasmodium berghei ANKA infected in mouse assessed as increase in host survival time at 100 mg/kg, po administered as single dose […]. The format is functional. The procedure, abridged: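 P. berghei-infected mouse model; a single oral dose of 100 mg/kg. Parasitemia was expressed relative to untreated control animals. Mean survival time in days was compared with that of untreated mice.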
In general terms: Flow cytometry measures light scatter and fluorescence of single cells or particles in a stream.

Series [5] has as its system Plasmodium falciparum. The series is described as follows: Antimalarial activity against chloroquine-resistant Plasmodium falciparum K1 infected in RBC by [3H]hypoxanthine incorporation assay in presence of 0.5 % albumax. The series is classed as functional, organism-based.
Series [6] deals with Plasmodium falciparum. In words: Antimalarial activity against chloroquine-sensitive Plasmodium falciparum NF54 infected in RBC after 72 hrs by [3H]hypoxanthine incorporation assay in presence of 0.5 % albumax. The series is classed as functional, organism-based.
In series [7] the test system is Plasmodium berghei. The series is described as follows: Antimalarial activity against GFP-transfected Plasmodium berghei ANKA in mouse blood assessed as inhibition of schizont maturation compound incubated for 16 hrs followed by 8 hrs of [3H]hypoxanthine incorporation. The series is classed as functional, organism-based.
The test system of series [8] is Plasmodium falciparum. In words: Antimalarial activity against chloroquine-sensitive Plasmodium falciparum NF54 infected in RBC after 72 hrs by [3H]hypoxanthine incorporation assay in presence of 50 % serum. The series is classed as functional, organism-based.
Series [9] concerns Plasmodium berghei. In words: Antimalarial activity against GFP-transfected Plasmodium berghei ANKA infected in mouse assessed as reduction in parasitemia at 100 mg/kg, po administered as single dose measured after 72 hrs by flow cytometry. The format is functional. Also noted: scale not given: the % may be the effect or the level left.
Series [10] relates to Plasmodium falciparum. In words: Antimalarial activity against chloroquine-resistant Plasmodium falciparum K1 infected in RBC by [3H]hypoxanthine incorporation assay in presence of 50 % serum. The format is functional, organism-based.
For series [11], the system named is Plasmodium berghei. The series is described as follows: Antimalarial activity against GFP-transfected Plasmodium berghei ANKA in mouse blood assessed as inhibition of schizont maturation after 48 hrs by [3H]hypoxanthine incorporation assay relative to control. The series is classed as functional, organism-based.
In series [12] the test system is Plasmodium berghei. In words: Antimalarial activity against GFP-transfected Plasmodium berghei ANKA in mouse blood assessed as inhibition of schizont maturation after 72 hrs by [3H]hypoxanthine incorporation assay. The format is functional, organism-based.

pIC50: −log10 of the molar value. The source made the active and inactive calls. The calls are words filed in the database; no cut-off is given here.

Turning to `CCCN(CCC)Cc1cc(CNC[C@@H](O)[C@H](Cc2ccccc2)NC(=O)c2ccc(N3CCN(C)CC3)cc2)ccc1O`, the microsomal CLint in [1] was determined as 90 µL/min/mg. Besides, the negative-log IC50 (pIC50) was 7.16 in the series with Plasmodium falciparum [2]; 7.30 in the series on Plasmodium falciparum [3]; 7.89 in the series on Plasmodium falciparum [5]; 7.19 with Plasmodium falciparum [6]; 6.85 in the series with Plasmodium berghei [7]; 7.38 in the series with Plasmodium falciparum [8]. The pIC50 in the series with Plasmodium falciparum [10] was 8.02. In addition, the Survival in the series on Plasmodium berghei [4] came to 7 days. In the series with Plasmodium berghei [9], the Activity stood at 87%.

Take `Cc1cc(Nc2ccc(C(=O)N[C@@H](Cc3ccccc3)[C@H](O)CN[C@H](C)c3ccccc3)cc2)ccn1`: the outcome with Plasmodium berghei [11] and with Plasmodium berghei [12] was Active. Also, in series [1], the microsomal CLint is 69 µL/min/mg. Further, the pIC50 in the series with Plasmodium falciparum [2] is 6.76; in the series on Plasmodium falciparum [5], 7.80; with Plasmodium falciparum [6], 8.01; in the series with Plasmodium berghei [7], 6.64; with Plasmodium falciparum [8] it was 7.54; with Plasmodium falciparum [10] it was 7.59. Also, in the series with Plasmodium berghei [4], the Survival stood at 3 days. Besides, the Activity with Plasmodium berghei [9] is recorded as 33%.

What is called pIC50 is −log10 of the IC50, conventionally taken in molar units.
